MrgX1 PAM = allosterically activates human MrgX1 receptor signaling. MrgX1-HEK293, Fluo-4 calcium flux, FDSS; hits give high values. B-score at 10 µM. 0.63% of 310,000 active. AID 588675;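 active = plate-corrected calcium response at least 3 library SD above typical, normal starting fluorescence, not activating the receptor alone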;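 also: compound read alongside a low EC10 to EC30 dose of BAM8-22 agonist; peak minus trough fluorescence over baseline measured at the second addition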
RGS4 inh = inhibitors of human RGS4. P49798. HEK293 M3R/RGS4 inducible, Fluo-4 calcium flux; hits give high values; triggered by carbachol at its EC20. B-score at 10 µM. 0.45% of 310,000 active. AID 463165;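 active = B-score, a plate-corrected calcium signal, over three deviations above library mean, with baseline fluorescence within five deviations of library mean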;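 also: RGS4 expression induced by doxycycline in cells with stable M3 receptor; B-score is computed from the integrated fluorescence ratio over baseline after carbachol; higher B-score means a larger calcium signal and so more RGS4 inhibition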
Target sequence (P49798 whole entry, looked up): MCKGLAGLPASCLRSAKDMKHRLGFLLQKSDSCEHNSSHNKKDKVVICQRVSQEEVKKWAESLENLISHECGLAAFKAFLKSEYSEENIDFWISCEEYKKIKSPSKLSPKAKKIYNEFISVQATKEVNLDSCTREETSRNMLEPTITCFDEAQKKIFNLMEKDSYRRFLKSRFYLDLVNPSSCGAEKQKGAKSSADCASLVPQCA
Kir21 inh = blocks the mouse Kir2.1 inward-rectifier potassium channel | P35561 | 0.85% of 310,000 active | B-score at 10 µM | HEK293-Kir2.1, FluxOR thallium flux fluorescence; hits give low values;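 active = fluorescence ratio B-score at or below minus 3 SD of library scores, with starting-brightness B-score within 2 SD, cut at about -4.2 in these data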;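 also: channel flux triggered by added potassium and thallium sulfate stimulus; B-score of peak minus minimum fluorescence over baseline after thallium stimulus; more negative B-score means stronger Kir2.1 block with less thallium influx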
MrgX1 ag = activates human MrgX1 receptor signaling; B-score at 10 µM; MrgX1-HEK293 cells, Fluo-4 calcium fluorescence, agonist mode; hits give high values; Q96LB2; 0.44% of 310,000 active;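 active = calcium response B-score plate-corrected fluorescence ratio at least 3 library SD, with starting fluorescence B-score inside 5 SD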
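Material – MrgX1-expressing HEK293 cells · Input – 15,000 cells seeded per well · Dosing – compound as first of three additions · Times – overnight seeding, then 1 h dark dye loading · Measured by – kinetic Fluo-4 NW fluorescence of intracellular calcium · Read-out – B-scored fluorescence response ratio · Benchmarks – positive and negative control wells on each plate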
RGS4 pot = RGS4 potentiation or activation; 0.92% of 310,000 active; B-score at 10 µM; HEK293 M3R/inducible RGS4, carbachol calcium flux Fluo4; hits give low values;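 active = B-score of the integrated calcium signal more than 4 SD below the library mean, with starting fluorescence not abnormally high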;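 also: negative B-score means reduced calcium response which marks RGS4 activation or potentiation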
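Detection: kinetic calcium fluorescence imaging with Fluo4-AM dye, 2 µM / Material: HEK293 cells with stable M3R and inducible RGS4 / Schedule: recording 10 s baseline at 1 Hz, 100 s post-agonist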
MrgX1 antag = blocks BAM8-22 activation of human MrgX1 receptor; Q96LB2; B-score at 10 µM; MRGX1-HEK293 calcium flux, Fluo-4, BAM8-22 antagonism; hits give low values; 1.3% of 310,000 active;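 active = calcium-response B-score plate-corrected more than 3 library SD below zero, starting fluorescence within 5 deviations, no agonist response on first addition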;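 also: peak minus trough fluorescence over baseline after final BAM8-22 challenge near maximal dose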
* marks the source's active call; other numbers are inactive results; i = inactive; . = not tested or not shown. This is a sample that favours compounds with a hit; in the whole collection about 4.1% have one here.

SMILES	MrgX1 PAM	RGS4 inh	Kir21 inh	MrgX1 ag	RGS4 pot	MrgX1 antag
COC(=O)c1ccc2c(c1)C(=O)/C(=C/c1ccc(O)cc1)O2	i	i	0.5	i	i	-5.31*
COc1ccc(NC(=O)/C=C/c2ccc(Br)o2)cn1	i	i	2.6	i	i	-7.18*
O=C(O)CC(CC(=O)Nc1ccc(N2CCOCC2)cc1)c1ccccc1 (centres undefined)	i	i	-0.74	i	i	i
O=C1CC2(CCN(C(=O)c3c(F)cccc3Cl)CC2)Oc2ccccc21	i	i	1.64	i	i	i
N#C/C(=C/c1ccc(-c2cc(C(=O)O)cc(C(=O)O)c2)o1)c1nc2ccccc2s1	i	i	-0.66	27*	i	i
CC(=O)c1cccc(CN(C)CC2CCCN(CCc3ccccc3C)C2)c1 (centres undefined)	i	i	-6.45*	i	-7.05*	i
CCCN1CCN(C(=O)Nc2cccc(C(F)(F)F)c2)CC1	i	i	0.18	i	i	i
C/C(=N\NC(=O)c1cc(C(C)C)[nH]n1)c1ccco1	i	i	-0.12	i	i	i
COC(c1ccccc1)c1c(-c2ccccc2)nn(C)c1Cl (centres undefined)	i	i	-4.84*	i	i	i
CC(C)N(CCC(=O)c1ccc2ccccc2c1)Cc1ccccc1	i	.	.	38.9*	.	i
Cc1c(CCO)sc[n+]1CC(=O)OCCC12CC3CC(CC(C3)C1)C2	i	i	-0.41	i	i	i
CCOC(=O)c1sc(NC(=O)c2cccs2)cc1C	i	i	-1.65	i	i	i
COc1cccc(-c2noc(C3CCCN(C(=O)c4cccc(F)c4)C3)n2)c1 (centres undefined)	i	i	0.02	i	i	i
CN(C)c1ccc(/C=C2\C(=N)N3C(=NC2=O)Sc2cc(S(C)(=O)=O)ccc23)cc1	i	i	-0.95	29.5*	i	i
CC(=O)Nc1ccc(/C=N/N2C(=O)NC(C)(c3ccc(OC(F)F)cc3)C2=O)cc1 (centres undefined)	i	i	0.93	30.6*	-6.95*	i
O=C(/C=C/Nc1ccccc1F)c1ccc(Br)cc1	i	i	1.81	i	i	i
CC(Sc1nc(-c2ccccc2)cc(C(F)(F)F)n1)C(=O)N1CCCCC1 (centres undefined)	i	i	0	i	i	i
CC(C)[C@H](NS(=O)(=O)c1ccccc1)C(=O)OCC(=O)Nc1ccccc1Sc1ccccc1	i	i	0.02	i	i	-6.44*
CCN1CCN(CCOc2ccccc2-c2ccccc2)CC1	i	i	-5.33*	i	i	i
O=[N+]([O-])c1ccc(N=Nc2c(Cl)cc(O)cc2Cl)cc1	i	i	-6.9*	i	i	i
CCOC(=O)C(C(=O)OCC)C(C(=O)OCC)N1CCOCC1 (centres undefined)	i	i	0.57	31.3*	i	i
COCCNC(=O)C(c1ccco1)N(C(=O)Cn1nnc2ccccc21)c1ccc(C)cc1C (centres undefined)	7.92*	i	-0.03	i	i	i
CC(=O)NC(Cc1cnc[nH]1)C(=O)O (centres undefined)	i	i	-0.74	i	i	i
O=C(CSc1nnc(-c2ccccc2F)o1)N1CCCC1	i	i	0.64	i	i	i
O=C1c2cccc3c([N+](=O)[O-])ccc(c23)C(=O)N1c1ccc(Cl)cn1	i	i	-4.95*	i	i	i

From PubChem
